The values that follow come from ChEMBL document CHEMBL1909618, “Non-steroidal dissociated glucocorticoid agonists: indoles as A-ring mimetics and function-regulating pharmacophores” (Bioorg Med Chem Lett, 2011).

The species entered for one data set is Homo sapiens. As to the kind of experiment: Selectivity ratio of IC50 for human recombinant glucocorticoid receptor to IC50 for human recombinant mineralocorticoid receptor.
Data set [1] can be described thus: Clearance in B10.R3 mouse at 1 mg/kg, iv. The data set is classed as ADME, organism-based. Details: dose 1 mg/kg, route intravenous. The conditions noted are these: in vivo. The method, boiled down:
(§1)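 Mouse PK: IV dose 1 mg/kg in PEG400/water (70:30); oral dose 30 mg/kg given as a suspension in 30% Cremophor. Values are the mean of 3 mice.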

A short description of data set [2]: Volume of distribution at steady state in B10.R3 mouse at 1 mg/kg, iv. More on the design: dose 1 mg/kg, route intravenous. In kind it is ADME, organism-based. The conditions noted are these: in vivo, read-out: Vdss. The method, boiled down:
as §1

Data set [3] can be described thus: Clearance in Sprague-Dawley rat at 2 mg/kg, iv. In kind it is ADME, organism-based. Details: dose 2 mg/kg, route intravenous. The conditions noted are these: in vivo. An outline of the steps:
(§2)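 Rat PK: IV dose 2 mg/kg in PEG400/water (70:30); oral dose 30 mg/kg in PEG400/H2O/Tween (80/18/2). Values are the mean of 3 rats.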

A short description of data set [4]: Half life in Sprague-Dawley rat at 2 mg/kg, iv. The data set is classed as ADME, organism-based. More on the design: dose 2 mg/kg, route intravenous. The conditions noted are these: in vivo. The method, boiled down:
as §2

Data set [5] is described as follows: Oral bioavailability in Sprague-Dawley rat at 30 mg/kg. The data set is classed as ADME, organism-based. The settings on record: in vivo. The method, boiled down:
as §2

Data set [6] relates to Mus musculus. Kind of data set: Toxicity in B10.R3 mouse collagen-induced arthritis model assessed as change in body weight at 30 mg/kg, po qd for 5 weeks relative to control. The data set is classed as organism-based. Details: dose 30 mg/kg, route oral. The settings on record: in vivo, 840 h.
Data set [7] concerns Mus musculus. Kind of data set: Antiarthritic activity in B10.R3 mouse collagen-induced arthritis model assessed as AUC of disease progression inhibition at 10 mg/kg, po qd for 5 weeks. The data set is classed as functional. The settings on record: B10.R3, 840 h. An outline of the steps:
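B10.RIII mice immunized with porcine type II collagen plus complete Freund's adjuvant were enrolled at the first signs of arthritis. They were dosed orally once daily for 5 weeks; vehicle was 30% Cremophor RH. All four paws were scored 1–4 (maximum 16 per animal). Disease-score AUCs from 10 mice per group were compared with vehicle by Mann–Whitney test.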

Data set [8] addresses T1, Androgen receptor (Homo sapiens) (UniProt P10275).
T1 sequence (whole entry): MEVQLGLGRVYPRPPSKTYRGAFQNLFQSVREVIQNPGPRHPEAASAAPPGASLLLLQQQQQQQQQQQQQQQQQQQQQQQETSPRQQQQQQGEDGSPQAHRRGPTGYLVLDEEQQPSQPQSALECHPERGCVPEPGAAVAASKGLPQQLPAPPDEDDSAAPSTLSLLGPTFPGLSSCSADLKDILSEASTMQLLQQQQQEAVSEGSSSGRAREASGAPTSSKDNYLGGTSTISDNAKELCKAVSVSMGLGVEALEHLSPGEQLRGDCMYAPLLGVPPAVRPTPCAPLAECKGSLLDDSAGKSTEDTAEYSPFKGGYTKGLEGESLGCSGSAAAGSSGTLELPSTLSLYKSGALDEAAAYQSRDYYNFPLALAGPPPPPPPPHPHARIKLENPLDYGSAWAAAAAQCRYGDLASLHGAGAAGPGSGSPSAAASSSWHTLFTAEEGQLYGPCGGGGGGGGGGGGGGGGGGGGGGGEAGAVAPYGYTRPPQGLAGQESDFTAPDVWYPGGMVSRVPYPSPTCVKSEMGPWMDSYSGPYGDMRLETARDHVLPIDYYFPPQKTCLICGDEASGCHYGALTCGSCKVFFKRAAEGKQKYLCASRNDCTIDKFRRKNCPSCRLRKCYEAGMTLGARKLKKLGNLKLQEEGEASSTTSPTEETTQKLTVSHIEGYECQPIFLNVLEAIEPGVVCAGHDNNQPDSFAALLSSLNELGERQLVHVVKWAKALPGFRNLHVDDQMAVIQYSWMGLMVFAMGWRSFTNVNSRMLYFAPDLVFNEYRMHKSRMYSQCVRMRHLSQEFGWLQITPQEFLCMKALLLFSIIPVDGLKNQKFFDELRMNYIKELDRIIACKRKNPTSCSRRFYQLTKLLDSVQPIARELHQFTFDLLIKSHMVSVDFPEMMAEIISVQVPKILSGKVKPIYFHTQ
As to the kind of experiment: Displacement of [3H]-testosterone from human recombinant androgen receptor expressed in baculovirus infected insect cells at 1200 nM. An outline of the steps:
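Competition of test compound at a single concentration against 10 nM ³H-testosterone for binding to recombinant human AR in lysates of baculovirus-infected cells. Dihydrotestosterone at 2 µM served as the positive control. Results are expressed as % of control.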
(Displacement assays read how much labelled ligand stays bound in the presence of the test substance.)

Calls of active or inactive are those of the source. No cut-off for these calls is given here.

The term clearance denotes a measure of how efficiently the substance is removed, as volume per time. In general, half-life refers to the time in which the quantity being followed falls by half. A low value points to rapid decline. Broadly, the bioavailability is dose-corrected exposure relative to a reference, in per cent. As a reminder, the inhibition in vivo is the share of the control response that was lost under treatment. Turning to `CC(C)(C[C@@](O)(Cc1cc2ccc(C#N)cc2[nH]1)C(F)(F)F)c1cc(S(C)(=O)=O)cc2c1OCC2`, in the data set filed under Homo sapiens, the Ratio IC50 worked out at 100. In addition, the clearance turned out to be 4 mL/min/kg in data set [1] and 51 mL/min/kg in [3]. Also, the Vd in data set [2] came out at 0.9 L/kg. This compound also had a half-life in [4] of 1.7 h. The compound also showed a bioavailability in data set [5] of 51%. Besides, the Activity in the data set on Mus musculus [6] was -8%. The inhibition in vivo at 10 mg/kg in the data set on Mus musculus [7] was 62%.
On to `COc1ccc(F)cc1C(C)(C)C[C@@](O)(Cc1cc2ccccc2[nH]1)C(F)(F)F`, for which, in data set [8], the outcome was inactive.
